Measured values as given in ChEMBL document CHEMBL1145389, “Total synthesis and biological evaluation of C16 analogs of (-)-dictyostatin” (2007).

Key:
Bos taurus [1] = organism: Bos taurus; test: Induction of bovine brain tubulin polymerization at 10 uM relative to paclitaxel
HeLa = test: Increase in cellular tubulin polymer mass in HeLa cells assessed as minimum detectable effective concentration after 21 hrs; type: functional, Homo sapiens
Outline: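 HeLa cells exposed continuously for 21 h; lowest concentration producing a detectable rise in cellular tubulin polymer mass recorded as MDEC.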

1A9/ptx-22 = test: Growth inhibition of beta tubulin A364T mutant expressing human 1A9/Ptx22 cells after 72 hrs; type: functional; conditions: 1A9/ptx-22, 72 h
Outline: (§1)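 GI50 determined after 72 h continuous exposure to test agent in ovarian carcinoma 1A9 cells and in paclitaxel-resistant 1A9 clones carrying mutant β-tubulin (Ptx10, βPhe270→Val; Ptx22, βAla364→Thr).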

Bos taurus [2] = organism: Bos taurus; test: Displacement of [3H]paclitaxel from bovine brain tubulin at 4 uM
Outline: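 Competition at 37 °C: 4 µM test agent against 2 µM [³H]paclitaxel for binding to microtubules assembled from 2 µM bovine brain tubulin with 20 µM dideoxyGTP; reported as percent competition.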

1A9/ptx-10 = test: Growth inhibition of beta tubulin Phe270Val mutant expressing human 1A9/Ptx10 cells after 72 hrs; type: functional; conditions: 1A9/ptx-10, 72 h
Outline: as §1

1A9 = test: Growth inhibition of human 1A9 cells after 72 hrs; type: functional; conditions: 1A9, 72 h
Outline: as §1

| SMILES | % tubulin polymerization (Bos taurus [1]) [%] | Activity (HeLa) [nM] | GI50 (1A9/ptx-22) [nM] | Activity (Bos taurus [2]) [%] | GI50 (1A9/ptx-10) [nM] | GI50 (1A9) [nM] |
| --- | --- | --- | --- | --- | --- | --- |
| C=C/C=C\[C@H](C)[C@@H]1OC(=O)/C=C\C=C\[C@@H](C)[C@@H](O)C[C@@H](O)/C=C\[C@H](C)[C@H](O)[C@@H](C)/C=C\CC[C@@H](O)[C@@H]1C | 1 | > 5000 | 4600 | 11 | 19300 | 4260 |
| CC(=O)O[C@H]1C(=O)[C@@]2(C)[C@H]([C@H](OC(=O)c3ccccc3)[C@]3(O)C[C@H](OC(=O)[C@H](O)[C@@H](NC(=O)c4ccccc4)c4ccccc4)C(C)=C1C3(C)C)[C@]1(OC(C)=O)CO[C@@H]1C[C@@H]2O [PACLITAXEL] | 100 | 5.2 | 51 |  | 64 | 0.71 |
| C=C/C=C\[C@H](C)[C@H](OC(N)=O)[C@@H](C)[C@H](O)[C@@H](C)C/C(C)=C\[C@H](C)[C@@H](O)[C@@H](C)/C=C\[C@@H](O)C[C@@H]1OC(=O)[C@H](C)[C@@H](O)[C@H]1C [DISERMOLIDE] | 148 | 65 | 7 | 76 | 6.2 | 1.7 |
| C=C/C=C\[C@H](C)[C@H](O)[C@@H](C)[C@H]1CC[C@@H](C)C[C@H](C)[C@@H](O)[C@@H](C)/C=C\[C@@H](O)C[C@H](O)[C@H](C)/C=C/C=C\C(=O)O1 | 3 | > 5000 | 53800 | 4 | 44200 | 7800 |
| C=C/C=C\[C@H](C)[C@@H]1OC(=O)/C=C\C=C\[C@@H](C)[C@@H](O)C[C@H](O)/C=C\[C@H](C)[C@H](O)[C@@H](C)CCCC[C@@H](O)[C@@H]1C | 91 | 25 | 5.6 | 48 | 470 | 0.41 |
| C=C/C=C\[C@H](C)[C@@H]1OC(=O)/C=C/C=C/[C@@H](C)[C@@H](O)C[C@H](O)/C=C\[C@H](C)[C@H](O)[C@@H](C)/C=C\CC[C@@H](O)[C@@H]1C | 10 | 647 | 847 | 5 | 23700 | 210 |
| C=C/C=C\[C@H](C)[C@@H]1OC(=O)/C=C\C=C\[C@@H](C)[C@@H](O)C[C@H](O)/C=C\[C@H](C)[C@H](O)[C@@H](C)C[C@H](C)CC[C@@H](O)[C@@H]1C | 9 | 1280 | 543 | 11 | 862 | 61 |
| C=C/C=C\[C@H](C)[C@H](O)[C@H](C)[C@@H]1CC/C=C\[C@H](C)[C@@H](O)[C@@H](C)/C=C\[C@H](O)C[C@H](O)[C@H](C)/C=C\C=C\C(=O)O1 | 6 | > 5000 | > 50000 | 7 | 32700 | > 50000 |
| C=C/C=C\[C@H](C)[C@H](OC(N)=O)[C@@H](C)[C@H](O)[C@@H](C)C/C=C\[C@H](C)[C@@H](O)[C@@H](C)/C=C\[C@@H](O)C[C@@H]1OC(=O)[C@H](C)[C@@H](O)[C@H]1C |  | 29 | 30 | 75 | 33 | 3.7 |
| C=C/C=C\[C@H](C)[C@@H]1OC(=O)/C=C\C=C\[C@@H](C)[C@@H](O)C[C@H](O)/C=C\[C@H](C)[C@H](O)[C@@H](C)C[C@@H](C)CC[C@@H](O)[C@@H]1C [DICTYOSTATIN] |  | 5.4 | 1.3 | 75 | 3.2 | 0.69 |
| C=C/C=C\[C@H](C)[C@@H]1OC(=O)/C=C\C=C\[C@@H](C)[C@@H](O)C[C@H](O)/C=C\[C@H](C)[C@H](O)[C@@H](C)/C=C\CC[C@@H](O)[C@@H]1C | 107 | 11 | 62 | 38 | 942 | 8.3 |
